# The RNAGym collection of RNA variant scans (doi:10.1126/science.aae0568)
# Variants at the floor of the assay were thinned out.
# B1: tRNA (parent)
# chain: GUUCCGUUGGCGUAAUGGUAACGCGUCUCCCUCCUAAGGAGAAGACUGCGGGUUCGAGUCCCGUACGGAACG
# Variants of: B1
# Assay: yeast fitness relative to wild type (ratio to wild type); higher = fitter; tRNA-Arg(CCU), competitive growth, 37 C, YPD
# How it was run: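 Start and end populations of a pooled competition were compared by 100-nucleotide paired-end sequencing of gene amplicons. The Saccharomyces cerevisiae strains carried tRNA-Arg(CCU) gene variants at the native genomic locus, synthesised with a 3% per-site mutation rate at 69 sites, and competed in YPD at 37°C for 24 hours in six parallel replicates. Darwinian fitness relative to wild type was based on the change in genotype frequencies. Genotypes required ≥ 100 starting reads, and estimates < 0.5 were set to 0.5.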
row,Variant,yeast fitness
1,C34U A70G,0.803
2,C4G U16C G44A G48A G50C C66G,≤ 0.5
3,C11U A14U C24G G44A C49U G67U,≤ 0.5
4,G6A C31U A43U,0.529
5,A14G C30G,0.591
6,C4G G9C G41A U53C C55U U59A A70U,≤ 0.5
7,A15U A40U G68C,0.627
8,U16A C34U U54C,≤ 0.5
9,C29U G68U,0.803
10,A45G C49G A65U,0.56
11,G12C U26A U35A,≤ 0.5
12,U8C G9A U13G C62U,≤ 0.5
13,G12A G23A U28G G56C A65U,0.762
14,C11A A42G,0.631
15,C5G G25C C49U,0.689
16,C5A G48C A57U,≤ 0.5
17,C4U U32A U35C,0.511
18,C30U G58C,0.822
19,U8A C62U,0.7
20,A20U U28G U32G C34G,0.513
21,U2C C11U G25U C29U G39A,≤ 0.5

row,Variant,yeast fitness
1,C4U C33A A40U G68A,≤ 0.5
2,U2G C27G G67U,≤ 0.5
3,C27G U32G A36C C46G,≤ 0.5
4,G12A C55G,0.639
5,C5U A15G U16A A20G U28A C30A C33A A36U,≤ 0.5
6,C4G C31G A70C,0.537
7,C5G A14U C30A C62A,≤ 0.5
8,C11G C34A A45G U54A,≤ 0.5
9,C34U A40G C55G,≤ 0.5
10,C49U C61G A69C,0.559
11,G18A C49U U54C,0.539
12,C5U U19C C66U,0.82
13,C11G G23C G25A,0.977
14,G18C U47A A70U,≤ 0.5
15,U19C C22G,0.978
16,G52C C61U,0.66
17,G17C C24G U28A C30U,0.646
18,U8A A42U C62G,≤ 0.5
19,C33A A43C G50A A57U C60G,≤ 0.5
20,U19C C27A C30U G56C,≤ 0.5
21,U19A C27G A65U,≤ 0.5

row,Variant,yeast fitness
1,U7C G38A G58C,0.648
2,C29U A40G C60G,≤ 0.5
3,G12A A14C U16C C31U C49G C60A,≤ 0.5
4,U8C G23A A65C,0.571
5,C4A C33G A45G,≤ 0.5
6,C11U C55A G58C,≤ 0.5
7,C5U A20U U26A C49A A57C C62U,≤ 0.5
8,G6A U13A,0.848
9,C5U U28C A36C A40C A42U,≤ 0.5
10,G6C A42U C49U,0.595
11,C34G A40C G48A,≤ 0.5
12,C27G A36U G39C,0.526
13,A21G A40C G50C,≤ 0.5
14,U19C A37C A45C C46A,0.897
15,G12A U13G C61U G67C,0.678
16,G48A G67C,1.02
17,C34A A43U A70U,0.607
18,C22U A37U,0.694
19,U3A G12C A21C A36C,≤ 0.5
20,C4G C49U C66U,0.681
21,G10C A14U C62U,0.51

row,Variant,yeast fitness
1,C27A A45U C60G G63A A65U C66U,≤ 0.5
2,C5U A21U U53A A57U C60A G68C,≤ 0.5
3,U8C G9C C49U,≤ 0.5
4,U13G C22U,0.972
5,A14U C24G A36G C66U,≤ 0.5
6,A36G A37U U64C A65G,≤ 0.5
7,C33G A40U A70G,0.545
8,C5U U19A G51C G58A,≤ 0.5
9,U8G C29U G50C U59A,≤ 0.5
10,C4A G10C U26A U64A,≤ 0.5
11,U19C U54C,0.879
12,C27U A42G,0.695
13,U32C A45U G52A A70U,≤ 0.5
14,A20U G39C A40G C49U C55G,≤ 0.5
15,C5G C22G A36C,≤ 0.5
16,C31U C66A,0.774
17,C4U A15U A42C A57U,≤ 0.5
18,A20G G51C,0.581
19,C4U C24G C61U,0.555
20,C5G C29U A40G A57G,≤ 0.5
21,C5G U19G,0.916
